Results reported in ChEMBL document CHEMBL5058577, “EUbOPEN Chemogenomics Library 2 (Multiplex)” (2022).

Test system: Fibroblast
Test: Multiplex assay against human fibroblast
Type: toxicity, cell-based
Method in brief: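 Live cells were stained at seeding with Hoechst33342, BioTracker Green Microtubule Cytoskeleton Dye, MitoTracker Red and Annexin V Alexa Fluor 680, then imaged on a CQ1 microscope at 37°C and 5% CO2 after compound addition. CellPathfinder machine-learning gating split cells into Hoechst high-intensity objects or normal cells. Normal cells were split into healthy, pyknosed or fragmented nuclei, and pyknosed cells into mitotic or apoptotic. Tubulin, mitochondrial-mass and membrane-permeability phenotypes are per cents of healthy-nucleus cells.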

[1] = 12 h, 1 µM, compound concentration 1 uM, replicate 1
[2] = 12 h, 1 µM, compound concentration 1 uM, replicate 2
[3] = 12 h, 10 µM, compound concentration 10 uM, replicate 1
[4] = 12 h, 10 µM, compound concentration 10 uM, replicate 2
[5] = 24 h, 1 µM, compound concentration 1 uM, replicate 1
[6] = 24 h, 1 µM, compound concentration 1 uM, replicate 2
[7] = 24 h, 10 µM, compound concentration 10 uM, replicate 1
[8] = 24 h, 10 µM, compound concentration 10 uM, replicate 2
[9] = 48 h, 1 µM, compound concentration 1 uM, replicate 1
[10] = 48 h, 1 µM, compound concentration 1 uM, replicate 2
[11] = 48 h, 10 µM, compound concentration 10 uM, replicate 1
[12] = 48 h, 10 µM, compound concentration 10 uM, replicate 2

O=c1ccc2ccc(OCCCCN3CCN(c4cccc5sccc45)CC3)cc2[nH]1 [BREXPIPRAZOLE]
Population Apoptotic (%) [1]: 56% | Population Fragmented Nuclei (%) [1]: 17% | Population Healthy Nuclei (%) [1]: 62% | Population Hoechst High Intensity Objects (%) [1]: 2% | Population Membrane Permeable-Phenotype (%) [1]: 0% | Population Mitochondria Different-Phenotype (%) [1]: 5% | Population Mitotic Cells (%) [1]: 44% | Population Normal (%) [1]: 97% | Population Pyknosed Nuclei (%) [1]: 20% | Population Tubulin-Different-Phenotype (%) [1]: 41% | Total Cell Count [1]: 126 | Population Apoptotic (%) [2]: 48% | Population Fragmented Nuclei (%) [2]: 33% | Population Healthy Nuclei (%) [2]: 44% | Population Hoechst High Intensity Objects (%) [2]: 5% | Population Membrane Permeable-Phenotype (%) [2]: 2% | Population Mitochondria Different-Phenotype (%) [2]: 15% | Population Mitotic Cells (%) [2]: 51% | Population Normal (%) [2]: 94% | Population Pyknosed Nuclei (%) [2]: 21% | Population Tubulin-Different-Phenotype (%) [2]: 73% | Total Cell Count [2]: 169 | Population Apoptotic (%) [3]: 68% | Population Fragmented Nuclei (%) [3]: 16% | Population Healthy Nuclei (%) [3]: 64% | Population Hoechst High Intensity Objects (%) [3]: 1% | Population Membrane Permeable-Phenotype (%) [3]: 0% | Population Mitochondria Different-Phenotype (%) [3]: 39% | Population Mitotic Cells (%) [3]: 31% | Population Normal (%) [3]: 98% | Population Pyknosed Nuclei (%) [3]: 19% | Population Tubulin-Different-Phenotype (%) [3]: 83% | Total Cell Count [3]: 203 | Population Apoptotic (%) [4]: 45% | Population Fragmented Nuclei (%) [4]: 30% | Population Healthy Nuclei (%) [4]: 49% | Population Hoechst High Intensity Objects (%) [4]: 11% | Population Membrane Permeable-Phenotype (%) [4]: 2% | Population Mitochondria Different-Phenotype (%) [4]: 25% | Population Mitotic Cells (%) [4]: 54% | Population Normal (%) [4]: 88% | Population Pyknosed Nuclei (%) [4]: 20% | Population Tubulin-Different-Phenotype (%) [4]: 81% | Total Cell Count [4]: 243 | Population Apoptotic (%) [5]: 56% | Population Fragmented Nuclei (%) [5]: 17% | Population Healthy Nuclei (%) [5]: 69% | Population Hoechst High Intensity Objects (%) [5]: 1% | Population Membrane Permeable-Phenotype (%) [5]: 0% | Population Mitochondria Different-Phenotype (%) [5]: 8% | Population Mitotic Cells (%) [5]: 43% | Population Normal (%) [5]: 98% | Population Pyknosed Nuclei (%) [5]: 13% | Population Tubulin-Different-Phenotype (%) [5]: 43% | Total Cell Count [5]: 122 | Population Apoptotic (%) [6]: 33% | Population Fragmented Nuclei (%) [6]: 32% | Population Healthy Nuclei (%) [6]: 52% | Population Hoechst High Intensity Objects (%) [6]: 3% | Population Membrane Permeable-Phenotype (%) [6]: 2% | Population Mitochondria Different-Phenotype (%) [6]: 14% | Population Mitotic Cells (%) [6]: 66% | Population Normal (%) [6]: 96% | Population Pyknosed Nuclei (%) [6]: 14% | Population Tubulin-Different-Phenotype (%) [6]: 76% | Total Cell Count [6]: 173 | Population Apoptotic (%) [7]: 58% | Population Fragmented Nuclei (%) [7]: 13% | Population Healthy Nuclei (%) [7]: 54% | Population Hoechst High Intensity Objects (%) [7]: 13% | Population Membrane Permeable-Phenotype (%) [7]: 0% | Population Mitochondria Different-Phenotype (%) [7]: 63% | Population Mitotic Cells (%) [7]: 41% | Population Normal (%) [7]: 86% | Population Pyknosed Nuclei (%) [7]: 31% | Population Tubulin-Different-Phenotype (%) [7]: 85% | Total Cell Count [7]: 218 | Population Apoptotic (%) [8]: 65% | Population Fragmented Nuclei (%) [8]: 30% | Population Healthy Nuclei (%) [8]: 40% | Population Hoechst High Intensity Objects (%) [8]: 19% | Population Mitochondria Different-Phenotype (%) [8]: 34% | Population Mitotic Cells (%) [8]: 34% | Population Normal (%) [8]: 80% | Population Pyknosed Nuclei (%) [8]: 28% | Population Tubulin-Different-Phenotype (%) [8]: 71% | Total Cell Count [8]: 239 | Population Apoptotic (%) [9]: 62% | Population Fragmented Nuclei (%) [9]: 24% | Population Healthy Nuclei (%) [9]: 62% | Population Hoechst High Intensity Objects (%) [9]: 4% | Population Membrane Permeable-Phenotype (%) [9]: 0% | Population Mitochondria Different-Phenotype (%) [9]: 10% | Population Mitotic Cells (%) [9]: 37% | Population Normal (%) [9]: 95% | Population Pyknosed Nuclei (%) [9]: 12% | Population Tubulin-Different-Phenotype (%) [9]: 52% | Total Cell Count [9]: 133 | Population Apoptotic (%) [10]: 60% | Population Fragmented Nuclei (%) [10]: 42% | Population Healthy Nuclei (%) [10]: 51% | Population Membrane Permeable-Phenotype (%) [10]: 1% | Population Mitochondria Different-Phenotype (%) [10]: 9% | Population Mitotic Cells (%) [10]: 40% | Population Pyknosed Nuclei (%) [10]: 5% | Population Tubulin-Different-Phenotype (%) [10]: 67% | Total Cell Count [10]: 175 | Population Apoptotic (%) [11]: 62% | Population Fragmented Nuclei (%) [11]: 18% | Population Healthy Nuclei (%) [11]: 50% | Population Hoechst High Intensity Objects (%) [11]: 34% | Population Membrane Permeable-Phenotype (%) [11]: 0% | Population Mitochondria Different-Phenotype (%) [11]: 60% | Population Mitotic Cells (%) [11]: 37% | Population Normal (%) [11]: 65% | Population Pyknosed Nuclei (%) [11]: 31% | Population Tubulin-Different-Phenotype (%) [11]: 88% | Total Cell Count [11]: 208 | Population Apoptotic (%) [12]: 44% | Population Fragmented Nuclei (%) [12]: 30% | Population Healthy Nuclei (%) [12]: 43% | Population Mitochondria Different-Phenotype (%) [12]: 20% | Population Mitotic Cells (%) [12]: 55% | Population Pyknosed Nuclei (%) [12]: 26% | Population Tubulin-Different-Phenotype (%) [12]: 55% | Total Cell Count [12]: 317
